# Results from different studies.
# Each line is one published result; the experiments were not run side by side.
# Target: Mitogen-activated protein kinase kinase kinase 20 (MAP3K20, Homo sapiens, UniProt Q9NYL2)
SMILES,observed,mode,technique,concentration,measurement,result
Cn1c2c(c3ccc(Cl)c(Cl)c31)C(C#N)C1(CCCC1)NC2=O (centres unmarked),thermal stability,,DSF,10 µM,ΔTm,-0.1 °C
c1ccc(CNc2nc(N3CCOc4ccccc43)nc3c2CCCC3)cc1,target engagement in cells,inhibitor,chemoproteomics,20 mM,inhibition,-6.3%
CO[C@H]1CC[C@H](CNc2ccc(S(=O)(=O)NC(=O)c3ccc(N4CCN(CC5=C(c6ccc(Cl)cc6)CC(C)(C)CC5)CC4)cc3Oc3cnc4[nH]ccc4c3)cc2[N+](=O)[O-])CC1,cell-free assay,,competition with immobilised ligand,1 µM,remaining binding,100%
Nc1ncnc2occ(-c3ccc(NC(=O)Nc4cc(C(F)(F)F)ccc4F)cc3)c12,cell-free assay,inhibitor,,20 µM,remaining signal,0.15%
N#CC1c2c([nH]c3c(Cl)c(Cl)ccc23)C(=O)NC12CCCCC2 (racemic),thermal stability,,DSF,10 µM,ΔTm,-0.3 °C
CNC(=O)c1cc2c(Oc3ccc(NC(=O)C4(C(=O)Nc5ccc(F)cc5)CC4)cc3)ccnc2cc1OC,enzyme activity,inhibitor,radiometric,1 µM,inhibition,82%
O=C(Nc1cnn(-c2csc(C(=O)NC3COC3)c2)c1)Nc1c(F)cccc1Cl,enzyme activity,inhibitor,,5 µM,remaining activity,90.4%
CC(C)(C)c1nc(-c2cccc(NS(=O)(=O)c3c(F)cccc3F)c2F)c(-c2ccnc(N)n2)s1,enzyme activity,inhibitor,radiometric,1 µM,remaining activity,101%
CCN1CCC2(CC1)NC(=O)c1c(c3ccc(Cl)c(Cl)c3n1C)C2C#N (racemic),thermal stability,,DSF,10 µM,ΔTm,-0.3 °C
Nc1c(C(=O)NCc2ccc(C(=O)NCCCC3CCCCC3)cc2)cnn1-c1ccccc1,binding,,competition with immobilised ligand,1 µM,remaining binding,42%
c1nc2c(Nc3ccc4c(c3)OCCO4)nc(Nc3ccc4c(c3)OCCO4)nc2[nH]1,enzyme activity,inhibitor,,10 µM,activity vs control,76%
CC1=C(C#N)C(c2ccc3c(c2)c(NC(=O)c2ccccc2C)nn3C)C(C#N)=C(C)N1,cell-free assay,,competition with immobilised ligand,1 µM,remaining binding,100%
Cc1ccc(NC(=O)c2ccc(CN3CCN(C)CC3)cc2)cc1Nc1nc(-c2cccnc2)cs1,cell-free assay,,,0.5 µM,remaining signal,86.8%
CCCOc1ccc([C@H]2[C@H](C(=O)O)[C@@H](c3ccc4c(c3)OCO4)CN2CC(=O)Nc2c(CC)cccc2CC)cc1,cell-free assay,,competition with immobilised ligand,1 µM,remaining binding,90%
Cc1sc(C(=O)NC2COC2)cc1-n1cc(NC(=O)Nc2c(F)cccc2Cl)cn1,enzyme activity,inhibitor,,10 µM,remaining activity,89.9%
COc1cc2c(N3CCN(C(=O)Nc4ccc(OC(C)C)cc4)CC3)ncnc2cc1OCCCN1CCCCC1,cell-free assay,,,0.5 µM,remaining signal,99.7%
CC1(C)NC(=O)c2[nH]c3c(Cl)c(Cl)ccc3c2C1C#N (centres unmarked),thermal stability,,DSF,10 µM,ΔTm,0.6 °C
CN1CC(Oc2cnc(C#N)cc2-c2ccn3nc(NC(=O)C4CC4)cc3c2)C1,enzyme activity,inhibitor,,1 µM,inhibition,12%
CCCCN(CCCC)C(=O)CN1C[C@H](c2cc(OC)c3c(c2)OCO3)[C@@H](C(=O)O)[C@@H]1CC(C)(C)CCC,cell-free assay,,competition with immobilised ligand,1 µM,remaining binding,85.2%
CC(C)(O)[C@H]1CC[C@H](Nc2ccc3ncc(-c4cccc(C(F)(F)F)c4)n3n2)CC1,enzyme activity,inhibitor,,1 µM,remaining activity,75.7%
O=C(NC[C@@H]1[C@H]2CN(C(=O)OCc3cc(C(F)(F)F)cc(C(F)(F)F)c3)C[C@@H]12)c1ccc2[nH]nnc2c1,cell-free assay,,competition with immobilised ligand,1 µM,remaining binding,86%
O=C1Nc2ccc(Cl)cc2C1=Cc1cc(Cl)c(O)c(Cl)c1,cell-free assay,,,0.5 µM,remaining signal,77.4%
CN(c1ccnc(CNc2nc(Nc3ccc4c(c3)CC(=O)N4)ncc2C(F)(F)F)n1)S(C)(=O)=O,cell-free assay,,competition with immobilised ligand,1 µM,remaining binding,100%
Cn1c2c(c3ccc(Cl)c(Cl)c31)C(C#N)C1(CCOCC1)NC2=O (centres unmarked),thermal stability,,DSF,10 µM,ΔTm,0.1 °C
Cc1nccc(COC(=O)N2C[C@@H]3[C@@H](CNC(=O)c4ccc5[nH]nnc5c4)[C@@H]3C2)n1,cell-free assay,,competition with immobilised ligand,1 µM,remaining binding,90%
Cn1c2c(c3ccc(Cl)c(Cl)c31)C(C#N)C1(CCNCC1)NC2=O (racemic),thermal stability,,DSF,10 µM,ΔTm,0 °C
